Experimental data taken from article PMC4724694 (Acta Pharmaceutica Sinica. B, 2016).

Legend:
BV2 cells [1] = experiment: LPS-induced nitric oxide; assay type: cell-based, mouse; settings: LPS 200 ng/mL, 4e at 10, 50 or 100 μmol/L, 24 h
Method in brief: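 Mouse BV2 microglia grown in DMEM with 10% FBS and penicillin-streptomycin (100 μg/mL) at 37 °C, 5% CO2. Cells trypsinized and seeded at 2×10^4 cells/well; 24 h later, test compound added with or without LPS (200 ng/mL). Supernatants collected after 24 h exposure, mixed with equal volume of Griess reagent, and nitrite read at 570 nm.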

5-LOX [2] = target: T1, 5-LOX (Rattus norvegicus, UniProt P12527); experiment: Inhibition of 5-LOX product synthesis; assay type: cell-based
T1 sequence (P12527 1-673): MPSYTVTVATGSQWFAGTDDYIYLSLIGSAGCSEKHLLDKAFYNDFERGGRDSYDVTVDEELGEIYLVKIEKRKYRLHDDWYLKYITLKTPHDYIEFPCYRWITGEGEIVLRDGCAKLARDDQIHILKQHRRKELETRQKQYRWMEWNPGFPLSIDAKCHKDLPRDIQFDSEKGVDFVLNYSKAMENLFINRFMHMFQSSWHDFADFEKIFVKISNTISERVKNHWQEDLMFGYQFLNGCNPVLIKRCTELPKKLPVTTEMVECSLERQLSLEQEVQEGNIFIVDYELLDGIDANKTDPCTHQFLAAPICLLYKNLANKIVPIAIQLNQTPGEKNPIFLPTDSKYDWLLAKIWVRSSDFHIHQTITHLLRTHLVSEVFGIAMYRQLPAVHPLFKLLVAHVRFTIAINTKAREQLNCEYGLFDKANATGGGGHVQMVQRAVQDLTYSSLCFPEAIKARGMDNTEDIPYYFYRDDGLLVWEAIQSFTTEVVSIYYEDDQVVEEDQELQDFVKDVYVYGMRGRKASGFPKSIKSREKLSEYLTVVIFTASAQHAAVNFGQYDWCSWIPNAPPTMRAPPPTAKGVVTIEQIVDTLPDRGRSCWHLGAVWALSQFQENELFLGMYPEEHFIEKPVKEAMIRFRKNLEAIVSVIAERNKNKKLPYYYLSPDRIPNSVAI

HT22 cells = experiment: Glutamate-induced oxidative toxicity in HT22 neuronal cells, MTT assay; assay type: cell-based, mouse; settings: glutamate 5 mmol/L, 24 h, 4e at 1–100 μmol/L
mouse MCAO model = settings: in vivo, ip, 50 mg/kg
BV2 cells [3] = experiment: BV2 cell viability, MTT assay; assay type: cell-based, mouse; settings: tested concentrations 10, 50, 100 μmol/L, with or without LPS
5-LOX [4] = target: T2, 5-LOX (Homo sapiens, UniProt P09917); experiment: Inhibition of 5-LOX product synthesis; assay type: cell-based
T2 sequence (P09917 1-674): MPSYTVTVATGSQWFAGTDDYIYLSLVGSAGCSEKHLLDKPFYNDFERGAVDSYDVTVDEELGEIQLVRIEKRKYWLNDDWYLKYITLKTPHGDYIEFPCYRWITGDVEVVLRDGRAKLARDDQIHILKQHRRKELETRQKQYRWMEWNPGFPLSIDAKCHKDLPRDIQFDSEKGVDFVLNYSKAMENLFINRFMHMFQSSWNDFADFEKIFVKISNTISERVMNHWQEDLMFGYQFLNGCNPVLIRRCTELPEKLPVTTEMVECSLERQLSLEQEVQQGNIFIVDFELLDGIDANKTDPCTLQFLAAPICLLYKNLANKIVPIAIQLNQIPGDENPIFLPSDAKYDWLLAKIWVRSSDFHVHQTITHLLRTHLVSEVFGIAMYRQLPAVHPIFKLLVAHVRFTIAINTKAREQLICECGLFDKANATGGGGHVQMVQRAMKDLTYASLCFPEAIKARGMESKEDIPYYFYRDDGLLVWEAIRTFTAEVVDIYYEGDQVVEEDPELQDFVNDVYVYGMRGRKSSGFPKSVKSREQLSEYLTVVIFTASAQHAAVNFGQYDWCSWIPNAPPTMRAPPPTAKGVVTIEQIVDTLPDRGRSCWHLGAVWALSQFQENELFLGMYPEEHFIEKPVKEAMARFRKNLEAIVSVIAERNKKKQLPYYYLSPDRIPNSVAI

5-LOX [5] = target: T2, 5-LOX; experiment: Cell-free 5-LOX enzymatic assay; assay type: biochemical

CC(C)(C)c1cc(NC(=O)c2cc(-c3ccc4c(c3)OCO4)n(-c3ccc(S(N)(=O)=O)cc3)n2)cc(C(C)(C)C)c1O [4e, N-(3,5-di-tert-butyl-4-hydroxyphenyl)-5-(benzo [1, 3]dioxol-5-yl)-1-(4-amino-sulfonylphenyl)-1H-pyrazole-3-carboxamide]
LPS-induced generation of NO (BV2 cells [1]): remarkably attenuated
IC50 (5-LOX [2]; IC50 PMNL, rat peritoneal polymorphonuclear leukocytes): 0.69 µM
inhibition at 5 µM (5-LOX [2]; PMNL, read-out: Inhibition at 5 μmol/L (%)): 90.1%
Glutamate-induced HT22 cell death (MTT) (HT22 cells): remarkably reduced glutamate-induced HT22 cell death
Cortical, striatal and hemispheric infarct volumes (mouse MCAO model): significantly decreased cortical, striatal and hemispheric infarct volumes
Cell viability of BV2 cells (MTT) (BV2 cells [3]): did not reduce the viabilities of BV2 cells
IC50 (5-LOX [4]): 1.08 µM
IC50 (5-LOX [5]): 0.133 ± 0.014 µM
